From ChEMBL document CHEMBL4376878, “Potent Thiophene Antagonists of Human Complement C3a Receptor with Anti-Inflammatory Activity” (J Med Chem, 2020) come the findings set out here.

Activity calls are given as the source filed them. No cut-off for these calls is given here.

Data set [1] concerns Rattus norvegicus. Briefly: Antiinflammatory activity in Wistar rat model of BR103-induced paw edema assessed as inhibition of activation/degranulation of mast cells at 10 mg/kg, po administered via gavage pretreated for 2 hrs followed by BR103 challenge and measured after 30 mins by tryptase staining-based microscopic analysis. It is filed as functional, organism-based. An outline of the steps: (§1)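 Male Wistar rats 7–8 weeks old, given 10 mg/kg p.o. in olive oil 2 h before i.pl. BR103 (350 μg/paw). Sham/control received olive oil. Left paw plantar tissue taken 30 min after agonist and fixed in formalin. Frozen 5 μm sections stained with alcian blue/safranin O, or immunostained for tryptase, histamine or ED1. Positive cells quantified; n = 5 per group, one-way ANOVA.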

The test system of data set [2] is Rattus norvegicus. Briefly: Antiinflammatory activity in Wistar rat model of BR103-induced paw edema assessed as reduction in Ccl2 gene expression at 10 mg/kg, po administered via gavage pretreated for 2 hrs followed by BR103 challenge and measured after 30 mins by SYBR green dye based RT-PCR analysis. It is filed as functional, organism-based. An outline of the steps:
(§2)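 Rats given 10 mg/kg p.o. in olive oil 2 h before i.pl. BR103 (350 μg/paw). Paws collected 0.5 h after agonist and homogenized in TRIsure for RNA. qPCR run in duplicate, normalized to Hprt, with fold change relative to sham. n = 3–5 male Wistar rats per group.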

The nature of data set [3]: Volume of distribution in Wistar rat at 1 mg/kg, iv by LC-MS/MS analysis. It is filed as ADME, organism-based. The conditions noted are these: in vivo. In short, it runs like this: (§3)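 Male Wistar rats with jugular vein catheter, fasted overnight; dosed p.o. by gavage in olive oil or i.v. via catheter in 50% DMSO. Blood drawn from conscious unrestrained rats 5 min before dosing, then 5, 15, 30 min and 1–8 h after. Volume replaced with heparinized saline. Rats fed after 4 h sample. n = 3 per route.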

Data set [4] is described as follows: AUC (0 to 8 hrs) in Wistar rat at 10 mg/kg, po by LC-MS/MS analysis. It is filed as ADME, organism-based. On the set-up: dose 10 mg/kg, time < 8 hr, route oral. The conditions noted are these: in vivo. An outline of the steps:
as §3

A short description of data set [5]: AUC (0 to 8 hrs) in Wistar rat at 1 mg/kg, iv by LC-MS/MS analysis. It is filed as ADME, organism-based. On the set-up: time < 8 hr, dose 1 mg/kg, route intravenous. The conditions noted are these: in vivo. In short, it runs like this:
as §3

Data set [6] relates to Rattus norvegicus. Briefly: Antiinflammatory activity in Wistar rat model of BR103-induced paw edema assessed as reduction in histamine release at 10 mg/kg, po administered via gavage pretreated for 2 hrs followed by BR103 challenge and measured after 30 mins by immunohistochemical analysis. It is filed as functional, organism-based. In short, it runs like this: as §1
Data set [7] deals with T1, C3a anaphylatoxin chemotactic receptor (Homo sapiens) (UniProt Q16581).
T1 sequence (whole entry): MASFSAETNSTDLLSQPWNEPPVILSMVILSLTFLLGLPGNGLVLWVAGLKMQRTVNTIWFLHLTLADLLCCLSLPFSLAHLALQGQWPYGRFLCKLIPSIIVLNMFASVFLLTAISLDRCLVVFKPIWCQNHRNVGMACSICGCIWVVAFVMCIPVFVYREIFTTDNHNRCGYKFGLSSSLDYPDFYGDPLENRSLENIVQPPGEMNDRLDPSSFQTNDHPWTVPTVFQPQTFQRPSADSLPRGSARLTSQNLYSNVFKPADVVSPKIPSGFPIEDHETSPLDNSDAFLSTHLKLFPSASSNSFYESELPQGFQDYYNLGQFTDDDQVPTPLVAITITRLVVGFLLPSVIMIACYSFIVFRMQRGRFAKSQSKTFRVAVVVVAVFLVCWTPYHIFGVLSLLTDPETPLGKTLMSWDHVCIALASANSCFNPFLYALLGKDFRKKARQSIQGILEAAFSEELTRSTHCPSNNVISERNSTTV
Briefly: (§4) Antagonist at C3a receptor in human LAD2 cells assessed as inhibition of C3a-induced beta-hexosaminidase release preincubated for 30 mins followed by C3a addition. In kind it is cell-based. In short, it runs like this:
(§5)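 LAD2 mast cells grown with SCF, 1 × 10⁴ cells/well seeded overnight and presensitized overnight with IgE (100 ng/mL). Compounds preincubated 30 min at 37 °C in 0.1 M HEPES pH 7.4, then C3a added and β-hexosaminidase release measured. IC50 is concentration inhibiting 50% of release induced by 100 nM C3a; n ≥ 3.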

Data set [8] concerns the target T2, C3a anaphylatoxin chemotactic receptor (Homo sapiens, UniProt Q16581).
T2 sequence (Q16581 whole entry): T1 sequence (whole entry)
The description is as §4. It is filed as cell-based. An outline of the steps:
as §5

In data set [9] the target is T1, C3a anaphylatoxin chemotactic receptor (Homo sapiens). Briefly: Potency index, ratio of SB290157 IC50 to test compound IC50 for antagonist activity at C3a receptor in human MDM cells. In kind it is cell-based.
The nature of data set [10]: Stability of the compound in rat plasma at 1 mM measured after 4 hrs by LC-MS analysis. It is filed as ADME, cell-free. In short, it runs like this:
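Compound added to rat plasma from 1 mM DMSO stock (stock concentration) and incubated at 37 °C. Samples taken at 0, 5, 15, 30, 60, 120 and 240 min, quenched in MeCN/H₂O 9:1, centrifuged and analyzed by LC-MS. Plasma activity checked with SLIGRL-NH₂.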

Data set [11] deals with T1, C3a anaphylatoxin chemotactic receptor (Homo sapiens). Briefly: (§6) Antagonist activity at C3a receptor in human MDM cells assessed as inhibition of C3a-induced intracellular calcium release preincubated for 30 mins followed by C3a addition and measured at 1 sec interval for => 200 secs by Fluo-3 AM dye-based FLIPR assay. In kind it is functional, cell-based. In short, it runs like this: (§7)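 Macrophages were derived from CD14⁺ monocytes (M-CSF, 7 days) and dye-loaded with 4 μM Fluo-3 AM for 1 h at 37 °C in HBSS/probenecid/HEPES, pH 7.4. Antagonist was preincubated for 30 min at 37 °C before addition of synthetic full-length human C3a (100 nM). FLIPR fluorescence was read at ex 495/em 520 nm. Percent response was plotted against log concentration; n ≥ 3.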

Data set [12] has as its target T2, C3a anaphylatoxin chemotactic receptor. The data set is described as §6. In kind it is functional, cell-based. The conditions noted are these: read-out: IC50. An outline of the steps:
as §7

In data set [13] the target is T1, C3a anaphylatoxin chemotactic receptor (Homo sapiens). Briefly: Potency index, ratio of SB290157 IC50 to test compound IC50 for antagonist activity at C3a receptor in human LAD2 cells assessed as inhibition of C3a-induced beta-hexosaminidase release. In kind it is cell-based.
The test system of data set [14] is Rattus norvegicus. Briefly: Antiinflammatory activity in Wistar rat model of BR103-induced paw edema assessed as reduction in Il1b gene expression at 10 mg/kg, po administered via gavage pretreated for 2 hrs followed by BR103 challenge and measured after 30 mins by SYBR green dye based RT-PCR analysis. In kind it is functional, organism-based. In short, it runs like this:
as §2

For data set [15], the system named is Rattus norvegicus. Briefly: Antiinflammatory activity in Wistar rat model of BR103-induced paw edema assessed as reduction in Tnf gene expression at 10 mg/kg, po administered via gavage pretreated for 2 hrs followed by BR103 challenge and measured after 30 mins by SYBR green dye based RT-PCR analysis. In kind it is functional, organism-based. In short, it runs like this: as §2

Data set [16] relates to Rattus norvegicus. Briefly: Antiinflammatory activity in Wistar rat model of BR103-induced paw edema assessed as reduction in Il6 gene expression at 10 mg/kg, po administered via gavage pretreated for 2 hrs followed by BR103 challenge and measured after 30 mins by SYBR green dye based RT-PCR analysis. In kind it is functional, organism-based. An outline of the steps: as §2

Usually Vd stands for the apparent volume that relates the amount in the body to the concentration in plasma or blood. The low end stands for little distribution into tissue, the high end for wide distribution into tissue. For orientation: AUC(0-t) means the area under the concentration-time curve up to a stated or last time point. High values mean high exposure, low ones low exposure. By IC50 is commonly meant the midpoint of a concentration-inhibition curve. As for `Cc1cc(C(c2ccc(Cl)cc2)c2ccc(Cl)cc2)sc1C(=O)N[C@@H](CCCNC(=N)N)C(=O)O`, the outcome in data set [1], in [2], in [6], in data set [14], in data set [15] and in data set [16] was Active. Besides, the Vd in [3] was 0.1 L. For the same molecule, the AUC(0-t) at 8 h in data set [4] came to 478 ng·h/mL; in data set [5], 3800 ng·h/mL. The inhibition entry in data set [7] and in [11] was “Dose-dependent effect” in each case. In addition, the IC50 in data set [8] was determined as 8 nM; in data set [12], 10 nM. The Ratio IC50 in data set [9] and in [13] was 100 in each case. For the same molecule, the Stability entry in data set [10] is on record as “Stable”.
